Assay results gathered from unrelated publications.
Each line is one published result; the experiments were not run side by side.
Target: MAP kinase-activated protein kinase 5 (MAPKAPK5, Homo sapiens, UniProt Q8IW41)
Residues used in one study (Q8IW41 1-473): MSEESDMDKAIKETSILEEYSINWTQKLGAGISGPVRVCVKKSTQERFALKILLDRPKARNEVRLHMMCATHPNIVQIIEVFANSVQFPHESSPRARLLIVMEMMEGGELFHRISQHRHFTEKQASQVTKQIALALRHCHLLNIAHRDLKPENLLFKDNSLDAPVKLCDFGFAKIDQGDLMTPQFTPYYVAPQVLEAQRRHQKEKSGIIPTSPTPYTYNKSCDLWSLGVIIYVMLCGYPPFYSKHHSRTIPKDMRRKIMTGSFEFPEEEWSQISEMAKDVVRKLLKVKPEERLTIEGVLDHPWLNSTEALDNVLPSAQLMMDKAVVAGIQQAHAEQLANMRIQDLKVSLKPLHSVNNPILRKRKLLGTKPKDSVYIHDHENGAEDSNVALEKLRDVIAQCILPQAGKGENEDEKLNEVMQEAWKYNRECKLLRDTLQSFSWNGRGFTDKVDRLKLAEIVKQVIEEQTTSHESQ

test	conditions	remaining binding	Structure (SMILES)
cell-free assay, competition with immobilised ligand	1 µM	84%	CSc1cccnc1N1CCN(Cc2nc3ccccc3[nH]2)CC1
binding	1 µM	69%	C[C@H]1CCN(c2nccc(-c3cnn4ncccc34)n2)C1
binding, competition with immobilised ligand	1 µM	72%	O=C(NCC1CCOCC1)c1n[nH]cc1NC(=O)c1c(F)cccc1F
binding	1 µM	99%	CN(c1nccc(-c2cnn3ncccc23)n1)C1CC1
binding, competition with immobilised ligand	1 µM	100%	O=C(NCCCN1CCOCC1)c1ccc(Nc2ncc(Cl)c(-c3ccc(Cl)s3)n2)cc1
cell-free assay, competition with immobilised ligand	1 µM	99%	CN(C)CC#Cc1ccc(OCCCc2sc(N3CCc4cccc(C(=O)Nc5nc6ccccc6s5)c4C3)nc2C(=O)O)c(F)c1
binding	1 µM	100%	CC1CCCN1c1nccc(-c2cnn3ncccc23)n1 (stereo not shown)
cell-free assay, competition with immobilised ligand	1 µM	93%	O=S(=O)(NC1CCC(c2cc(F)ccc2F)(S(=O)(=O)c2ccc(Cl)cc2)CC1)C(F)(F)F (stereo not shown)
binding, competition with immobilised ligand	1 µM	100%	CCN1CCN(Cc2ccc(C(=O)Nc3ccc(C)c(Oc4ccc5c(c4)CC(=O)N5)c3)cc2C(F)(F)F)CC1
binding, competition with immobilised ligand	0.1 µM	76%	C[C@@H](c1ccc(-n2cnc3c(N)ncnc32)cc1)N1CCc2nn(C)c(Cc3ccccc3)c2C1=O
cell-free assay, competition with immobilised ligand	0.1 µM	100%	Cn1cc(Cl)c2c(Oc3c(F)cc(Nc4cc(Cl)nc(N)n4)cc3F)ccnc21
binding	1 µM	100%	CN(CCCC(F)(F)F)c1nccc(-c2cnn3ncccc23)n1
cell-free assay, competition with immobilised ligand	1 µM	100%	CC(=O)Nc1c(C(C)=O)c(=O)n(C)c2nc(-c3ccc(Cl)cc3Cl)c(-c3ccc(Cl)cc3)cc12
binding, competition with immobilised ligand	1 µM	96%	O=C(c1ccc(Nc2nccc(-c3cc4ccccc4s3)n2)cc1)N1CCC(N2CCCC2)CC1
binding, competition with immobilised ligand	1 µM	100%	COc1cnc(Nc2cccc(S(N)(=O)=O)c2)nc1N1CCN(c2ccccc2)C(=O)C1
cell-free assay, competition with immobilised ligand	0.1 µM	86%	C[C@H](c1ccnc(Nc2nc3ccc(-c4cc(N(C)C)ncn4)cc3[nH]2)c1)N1CCN(C(=O)CC(F)(F)F)CC1
binding	1 µM	74%	CN(C)c1ncc(F)c(-c2cnn3ncccc23)n1
binding, competition with immobilised ligand	1 µM	97%	Nc1ncc2c(n1)-c1c([nH]c3ccc(C#CC4CC4)cc13)CCCC2
binding, competition with immobilised ligand	1 µM	82%	O=C(NCCCN1CCOCC1)c1ccc(Nc2nccc(-c3cc4ccccc4s3)n2)cc1
